This is an account of results in ChEMBL document CHEMBL1155483, “Anthranilic acid replacements in a niacin receptor agonist” (Bioorg Med Chem Lett, 2010).

Series [1] has as its target Hydroxycarboxylic acid receptor 2 (Homo sapiens) (UniProt Q8TDS4). The experiment in a line: Displacement of [3H]niacin from human niacin receptor expressed in CHO-KI cells in presence of human serum. Format: cell-based. The essentials:
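Membranes from CHO-K1 cells stably expressing the niacin receptor; [3H]niacin displacement titrated with and without added human serum (serum level not stated); the serum shift is given as fold change. Values are means of two independent titrations, with calculated standard errors below 15%.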
(In general: In a radioligand displacement assay an active substance lowers the binding of a labelled ligand.)

A short description of series [2]: Cmax in mouse plasma. Format: ADME, organism-based.
The nature of series [3]: Volume of distribution at steady state in mouse plasma. Format: ADME, organism-based. The note with it: read-out: Vdss.
A short description of series [4]: Oral bioavailability in mouse plasma. Format: ADME, organism-based.
A short description of series [5]: Half life in mouse plasma. The series is classed as ADME, organism-based.
A short description of series [6]: Clearance in mouse plasma. The series is classed as ADME, organism-based.
Series [7] can be described thus: Volume of distribution at steady state in rat plasma. Format: ADME, organism-based. The conditions noted are these: read-out: Vdss.
A short description of series [8]: Clearance in rat plasma. The series is classed as ADME, organism-based.
Series [9] is described as follows: Half life in rat plasma. Format: ADME, organism-based.
Series [10] is described as follows: Cmax in rat plasma. The series is classed as ADME, organism-based.
Series [11] in a line: Oral bioavailability in rat plasma. The series is classed as ADME, organism-based.
Series [12] deals with Hydroxycarboxylic acid receptor 2 (Homo sapiens) (UniProt Q8TDS4). The experiment in a line: Displacement of [3H]niacin from human niacin receptor expressed in CHO-KI cells at 25 uM. The series is classed as cell-based.
Sequence of Hydroxycarboxylic acid receptor 2 (Homo sapiens) (Q8TDS4 whole entry): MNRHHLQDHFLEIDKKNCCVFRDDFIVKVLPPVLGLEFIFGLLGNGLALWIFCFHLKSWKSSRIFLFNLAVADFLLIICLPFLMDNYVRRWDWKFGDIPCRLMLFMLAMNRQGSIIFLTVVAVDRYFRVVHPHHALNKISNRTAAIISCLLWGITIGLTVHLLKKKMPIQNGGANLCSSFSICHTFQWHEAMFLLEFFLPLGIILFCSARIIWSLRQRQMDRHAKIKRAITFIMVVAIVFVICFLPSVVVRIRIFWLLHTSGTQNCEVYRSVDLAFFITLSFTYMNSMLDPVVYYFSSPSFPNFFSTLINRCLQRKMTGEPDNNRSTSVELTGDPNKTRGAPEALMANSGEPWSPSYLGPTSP

Consider `CCCC1CCC(NC(=O)CCc2ccc3cc(O)ccc3c2)=C(C(=O)O)C1` (stereo not drawn), for which, in [1], the fold change (FC) is more than 400.

For `Cn1nccc1C1CCC(NC(=O)CCc2ccc3cc(O)ccc3c2)=C(C(=O)O)C1` (stereo not drawn), in series [1], the fold change (FC) is 200.

One may read the Cmax as the highest concentration seen after dosing. As usually defined, the bioavailability is dose-corrected exposure relative to a reference, in per cent. Low readings indicate poor availability, high ones good availability. As usually defined, the half-life is the time needed for the level to fall by half in the phase considered. What is called clearance is the rate of elimination divided by the concentration. Read a high clearance as efficient removal. The compound `O=C(CCc1ccc(-c2ccc(O)cc2)cc1)Nc1ccccc1C(=O)O` yielded a Cmax in [2] of 4 µM. Besides, in [3], the Vd turned out to be 0.78 L/kg. In [4], this compound registered a bioavailability of 35%. For the same compound, in [5], the half-life was 2.4 h. In series [6], this compound came in with a clearance of 8.7 mL/min/kg.

Take `O=C(CCc1ccc2cc(O)ccc2c1)NC1=C(C(=O)O)CC(c2cc(F)cc(F)c2)CC1` (stereo not drawn): in series [1], the fold change (FC) was more than 400.

As to `NC(Cc1nc(-c2ccc(F)cn2)no1)C(=O)NC1=C(C(=O)O)CCCC1` (stereo not drawn), in [2], the concentration peaked (Cmax) at 16 µM. In addition, the Vd in [3] stood at 1.4 L/kg. Also, in series [4], the bioavailability turned out to be 87%. In addition, the half-life in series [5] is 14 h. Also, the fold change (FC) in series [1] was more than 400. The clearance in series [6] is 0.5 mL/min/kg.

Take `O=C(CCc1ccc2cc(O)ccc2c1)NC1=C(C(=O)O)CC(c2cccnc2F)CC1` (stereo not drawn): the fold change (FC) in series [1] turned out to be 100.

In the case of `Cn1cc(C2CCC(NC(=O)CCc3ccc4cc(O)ccc4c3)=C(C(=O)O)C2)cn1` (stereo not drawn), the fold change (FC) in series [1] is more than 400.

For `O=C(CCc1ccc2cc(O)ccc2c1)NC1=C(C(=O)O)CC(c2ccccc2F)CC1` (stereo not drawn), the fold change (FC) in series [1] is more than 400.

In series [2], `O=C(CCc1ccc(-c2ccc(O)cc2)cc1)NC1=C(C(=O)O)CC(c2cccnc2F)CC1` (stereo not drawn) yielded a Cmax of 1.2 µM. In [3], the Vd worked out at 0.42 L/kg. Moreover, the bioavailability in series [4] worked out at 12%. The half-life in series [5] is 1.8 h. For the same compound, the clearance in series [6] is 5.4 mL/min/kg.

As to `O=C(CCc1nc(-c2ccc(F)cn2)no1)NC1=C(C(=O)O)CCCC1`, the fold change (FC) in series [1] is more than 400.

As to `O=C(CCc1ccc2cc(O)ccc2c1)NC1=C(C(=O)O)CC(c2ccc(F)nc2)CC1` (stereo not drawn), the fold change (FC) in [1] was 90.

For the compound `NC(Cc1nc(-c2ccc(F)cn2)no1)C(=O)NC1=C(C(=O)O)CC(c2cc(F)cc(F)c2)CC1` (stereo not drawn), the Vd in [7] turned out to be 2.4 L/kg. In addition, the clearance in series [8] was determined as 2.3 mL/min/kg. In series [9], the half-life was 4.8 h. Moreover, the fold change (FC) in series [1] was found to be 30. In series [10], this compound gave a Cmax of 3.8 µM. The bioavailability in series [11] was determined as 44%.

Consider `O=C(CCc1nc(-c2ccc(F)cn2)no1)NC1=C(C(=O)O)CC(c2cc(F)cc(F)c2)CC1` (stereo not drawn), for which the fold change (FC) in series [1] is 30.

Turning to `O=C(CCc1nc(-c2ccc(O)cn2)no1)NC1=C(C(=O)O)CCCC1`, the concentration in series [2] peaked (Cmax) at 3.9 µM. The Vd in [3] amounted to 0.21 L/kg. The bioavailability in [4] was 13%. The compound further had a half-life in series [5] of 1.3 h. This compound yielded a clearance in [6] of 2 mL/min/kg.

As to `C[C@H]1CC(NC(=O)CCc2nc(-c3ccc(O)cn3)no2)=C(C(=O)O)C[C@H]1c1cccc(F)c1`, the concentration in [2] peaked (Cmax) at 0.3 µM. The Vd in [3] amounted to 0.76 L/kg. In [4], this compound returned a bioavailability of 2%. In addition, in series [5], the half-life is 3.9 h. Moreover, in [6], the clearance was determined as 5.6 mL/min/kg.

Regarding `O=C(CCc1ccc2cc(O)ccc2c1)NC1=C(C(=O)O)CC(c2cccc(F)c2)CC1` (stereo not drawn), in [1], the fold change (FC) is more than 400.

By inhibition is commonly meant the drop in the measured response relative to a control, in per cent. High values mean strong suppression, low ones little suppression. As to `N#CC1CCC(NC(=O)CCc2ccc3cc(O)ccc3c2)=C(C(=O)O)C1` (stereo not drawn), the inhibition in series [12] amounted to 7%.
